Source: ChEMBL document CHEMBL3227952, “Potential organ- or tumor-imaging agents. 18. Radioiodinated diamines and bisquaternaries” (J Med Chem, 1979)

Tests used:
Brain [1] = assay: Drug uptake in Sprague-Dawley rat brain at 11.9 to 12.1 uCi, iv after 2 hrs by liquid scintillation counting; assay type: ADME, organism-based; conditions: in vivo
Pituitary gland [2] = assay: Drug uptake in Sprague-Dawley rat pituitary at 11.9 to 12.1 uCi, iv after 2 hrs by liquid scintillation counting; assay type: ADME, organism-based; conditions: in vivo, in the assay text read “well-scintillation gamma counting” for “liquid scintillation counting”
Method in brief: (§1)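 Five rats per time point were exsanguinated under ether. Organs were excised, rinsed, blotted and weighed. Duplicate samples were counted in a well-scintillation gamma counter (87% efficiency). Results are % administered dose/g, mean ± SEM.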

[3] = Drug uptake in Sprague-Dawley rat dorsolateral prostate at 11.9 to 12.1 uCi, iv after 0.5 hrs by liquid scintillation counting; assay type: ADME, organism-based, Prostate gland; conditions: in vivo
Thyroid gland [4] = assay: Drug uptake in Sprague-Dawley rat thyroid at 11.9 to 12.1 uCi, iv after 2 hrs by liquid scintillation counting; assay type: ADME, organism-based; conditions: in vivo, in the assay text read “well-scintillation gamma counting” for “liquid scintillation counting”; method in brief: as §1
[5] = Drug uptake in Sprague-Dawley rat bone marrow at 11.9 to 12.1 uCi, iv after 2 hrs by liquid scintillation counting; assay type: ADME, organism-based; conditions: in vivo
Pancreas [6] = assay: Drug uptake in Sprague-Dawley rat pancreas at 11.9 to 12.1 uCi, iv after 0.5 hrs by liquid scintillation counting; assay type: ADME, organism-based; conditions: in vivo; method in brief: as §1
Duodenum [7] = assay: Drug uptake in Sprague-Dawley rat duodenum at 11.9 to 12.1 uCi, iv after 0.5 hrs by liquid scintillation counting; assay type: ADME, organism-based; conditions: in vivo
Liver [8] = assay: Drug uptake in Sprague-Dawley rat liver at 11.9 to 12.1 uCi, iv after 0.5 hrs by liquid scintillation counting; assay type: ADME, organism-based; conditions: in vivo; method in brief: as §1
[9] = Drug uptake in Sprague-Dawley rat ventral prostate at 11.9 to 12.1 uCi, iv after 0.5 hrs by liquid scintillation counting; assay type: ADME, organism-based, Prostate gland; conditions: in vivo
Testes [10] = assay: Drug uptake in Sprague-Dawley rat testes at 11.9 to 12.1 uCi, iv after 0.5 hrs by liquid scintillation counting; assay type: ADME, organism-based, Testis; conditions: in vivo; method in brief: as §1
Brain [11] = assay: Drug uptake in Sprague-Dawley rat brain at 11.9 to 12.1 uCi, iv after 0.5 hrs by liquid scintillation counting; assay type: ADME, organism-based; conditions: in vivo
Kidney [12] = assay: Drug uptake in Sprague-Dawley rat kidney at 11.9 to 12.1 uCi, iv after 2 hrs by liquid scintillation counting; assay type: ADME, organism-based; conditions: in vivo, in the assay text read “gamma counting” for “liquid scintillation counting”; method in brief: as §1
Liver [13] = assay: Drug uptake in Sprague-Dawley rat liver at 11.9 to 12.1 uCi, iv after 2 hrs by liquid scintillation counting; assay type: ADME, organism-based; conditions: in vivo, in the assay text read “gamma counting” for “liquid scintillation counting”; method in brief: as §1
[14] = Drug uptake in Sprague-Dawley rat dorsolateral prostate at 11.9 to 12.1 uCi, iv after 2 hrs by liquid scintillation counting; assay type: ADME, organism-based, Prostate gland; conditions: in vivo
Pancreas [15] = assay: Drug uptake in Sprague-Dawley rat pancreas at 11.9 to 12.1 uCi, iv after 2 hrs by liquid scintillation counting; assay type: ADME, organism-based; conditions: in vivo, in the assay text read “well-scintillation gamma counting” for “liquid scintillation counting”; method in brief: as §1
Duodenum [16] = assay: Drug uptake in Sprague-Dawley rat duodenum at 11.9 to 12.1 uCi, iv after 2 hrs by liquid scintillation counting; assay type: ADME, organism-based; conditions: in vivo, in the assay text read “gamma counting” for “liquid scintillation counting”
Method in brief: (§2)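 Dosing was by tail vein under ether. Five rats were killed by exsanguination at each time. Organs were rinsed, blotted and weighed, with duplicate samples in cellulose acetate capsules. Samples were counted in a well-scintillation gamma counter at 87% efficiency. Results are % administered dose/g, mean ± SEM.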

Spleen [17] = assay: Drug uptake in Sprague-Dawley rat spleen at 11.9 to 12.1 uCi, iv after 2 hrs by liquid scintillation counting; assay type: ADME, organism-based; conditions: in vivo, in the assay text read “well-scintillation gamma counting” for “liquid scintillation counting”; method in brief: as §1
Testes [18] = assay: Drug uptake in Sprague-Dawley rat testes at 11.9 to 12.1 uCi, iv after 2 hrs by liquid scintillation counting; assay type: ADME, organism-based, Testis; conditions: in vivo, in the assay text read “well-scintillation gamma counting” for “liquid scintillation counting”; method in brief: as §1
Blood [19] = assay: Drug uptake in Sprague-Dawley rat blood at 11.9 to 12.1 uCi, iv after 0.5 hrs by liquid scintillation counting; assay type: ADME, organism-based; conditions: in vivo
Heart [20] = assay: Drug uptake in Sprague-Dawley rat heart at 11.9 to 12.1 uCi, iv after 0.5 hrs by liquid scintillation counting; assay type: ADME, organism-based; conditions: in vivo
Kidney [21] = assay: Drug uptake in Sprague-Dawley rat kidney at 11.9 to 12.1 uCi, iv after 0.5 hrs by liquid scintillation counting; assay type: ADME, organism-based; conditions: in vivo
Heart [22] = assay: Drug uptake in Sprague-Dawley rat heart at 11.9 to 12.1 uCi, iv after 2 hrs by liquid scintillation counting; assay type: ADME, organism-based; conditions: in vivo, in the assay text read “gamma counting” for “liquid scintillation counting”; method in brief: as §2
Adrenal [23] = assay: Drug uptake in Sprague-Dawley rat adrenal at 11.9 to 12.1 uCi, iv after 0.5 hrs by liquid scintillation counting; assay type: ADME, organism-based, Adrenal gland; conditions: in vivo
Thyroid gland [24] = assay: Drug uptake in Sprague-Dawley rat thyroid at 11.9 to 12.1 uCi, iv after 0.5 hrs by liquid scintillation counting; assay type: ADME, organism-based; conditions: in vivo; method in brief: as §1
[25] = Drug uptake in Sprague-Dawley rat diaphragm at 11.9 to 12.1 uCi, iv after 0.5 hrs by liquid scintillation counting; assay type: ADME, organism-based; conditions: in vivo; method in brief: as §2
Lung [26] = assay: Drug uptake in Sprague-Dawley rat lung at 11.9 to 12.1 uCi, iv after 0.5 hrs by liquid scintillation counting; assay type: ADME, organism-based; conditions: in vivo
Blood [27] = assay: Drug uptake in Sprague-Dawley rat blood at 11.9 to 12.1 uCi, iv after 2 hrs by liquid scintillation counting; assay type: ADME, organism-based; conditions: in vivo
Adrenal [28] = assay: Drug uptake in Sprague-Dawley rat adrenal at 11.9 to 12.1 uCi, iv after 2 hrs by liquid scintillation counting; assay type: ADME, organism-based, Adrenal gland; conditions: in vivo; method in brief: as §2
Lung [29] = assay: Drug uptake in Sprague-Dawley rat lung at 11.9 to 12.1 uCi, iv after 2 hrs by liquid scintillation counting; assay type: ADME, organism-based; conditions: in vivo, in the assay text read “gamma counting” for “liquid scintillation counting”; method in brief: as §1
Pituitary gland [30] = assay: Drug uptake in Sprague-Dawley rat pituitary at 11.9 to 12.1 uCi, iv after 0.5 hrs by liquid scintillation counting; assay type: ADME, organism-based; conditions: in vivo
[31] = Drug uptake in Sprague-Dawley rat bone marrow at 11.9 to 12.1 uCi, iv after 0.5 hrs by liquid scintillation counting; assay type: ADME, organism-based; conditions: in vivo; method in brief: as §2
Spleen [32] = assay: Drug uptake in Sprague-Dawley rat spleen at 11.9 to 12.1 uCi, iv after 0.5 hrs by liquid scintillation counting; assay type: ADME, organism-based; conditions: in vivo
[33] = Drug uptake in Sprague-Dawley rat ventral prostate at 11.9 to 12.1 uCi, iv after 2 hrs by liquid scintillation counting; assay type: ADME, organism-based, Prostate gland; conditions: in vivo; method in brief: as §1
[34] = Drug uptake in Sprague-Dawley rat diaphragm at 11.9 to 12.1 uCi, iv after 2 hrs by liquid scintillation counting; assay type: ADME, organism-based; conditions: in vivo

## CN(C)Cc1ccc(CN(C)C)c([125I])c1
Brain [1]
  Drug uptake: 1.255 % ID/g
Pituitary gland [2]
  Drug uptake: 0.684 % ID/g
[3]
  Drug uptake: 0.657 % ID/g
Thyroid gland [4]
  Drug uptake: 3.114 % ID/g
[5]
  Drug uptake: 0.569 % ID/g
Pancreas [6]
  Drug uptake: 0.737 % ID/g
Duodenum [7]
  Drug uptake: 1.053 % ID/g
Liver [8]
  Drug uptake: 1.069 % ID/g
[9]
  Drug uptake: 0.673 % ID/g
Testes [10]
  Drug uptake: 0.154 % ID/g
Brain [11]
  Drug uptake: 1.791 % ID/g
Kidney [12]
  Drug uptake: 2.225 % ID/g
Liver [13]
  Drug uptake: 1.042 % ID/g
[14]
  Drug uptake: 0.614 % ID/g
Pancreas [15]
  Drug uptake: 0.349 % ID/g
Duodenum [16]
  Drug uptake: 0.349 % ID/g
Spleen [17]
  Drug uptake: 1.511 % ID/g
Testes [18]
  Drug uptake: 0.163 % ID/g
Blood [19]
  Drug uptake: 0.05 % ID/g
Heart [20]
  Drug uptake: 0.367 % ID/g
Kidney [21]
  Drug uptake: 3.598 % ID/g
Heart [22]
  Drug uptake: 0.174 % ID/g
Adrenal [23]
  Drug uptake: 2.287 % ID/g
Thyroid gland [24]
  Drug uptake: 5.001 % ID/g
[25]
  Drug uptake: 0.241 % ID/g
Lung [26]
  Drug uptake: 1.993 % ID/g
Blood [27]
  Drug uptake: 0.038 % ID/g
Adrenal [28]
  Drug uptake: 1.84 % ID/g
Lung [29]
  Drug uptake: 1.065 % ID/g
Pituitary gland [30]
  Drug uptake: 0.899 % ID/g
[31]
  Drug uptake: 0.483 % ID/g
Spleen [32]
  Drug uptake: 1.402 % ID/g
[33]
  Drug uptake: 0.588 % ID/g
[34]
  Drug uptake: 0.114 % ID/g
